FN deposition inh – inhibitors of fibronectin matrix deposition, primary screen, AH1F cells, Alexa488-fibronectin fluorescence, plate reader | actives 0.086% (n = 350,000) | AID 743247, 2014 | inhibition, % at 12.6 µM | AH1F fibroblasts, overnight;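 active = mean inhibition across replicates of 30% or more, regardless of how many single replicates reach that level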;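 note: positive control wells lacked labelled fibronectin entirely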
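test system = AH1F fibroblasts assembling fluorescent fibronectin matrix | quantity = 10000 AH1F cells per well | buffer or medium = DMEM plus 2% serum, read in PBS | doses = single dose, pinned | incubation = 1 h cell attachment, overnight exposure to compound and label | detection = fluorescence at 485 nm excitation, 525 nm emission | read-out basis = inhibition from reduced deposited-fibronectin fluorescence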
A3G deaminase – APOBEC3G DNA deaminase inhibitors, primary screen, biochemical, fluorescence, single-stranded DNA substrate, uHTS. DNA dC->dU-editing enzyme APOBEC-3G (Homo sapiens), Q9HC16. inhibition, % at 20 µM. actives 0.28% (n = 330,000). recombinant A3G, ssDNA deamination FAM/TAMRA fluorescence. AID 493012, 2011;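 active = inhibition of at least 40% at 20 µM, with no more than 30% in the related APOBEC3A deaminase screen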;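 note: plate controls were DMSO wells with A3G for no effect and wells lacking A3G enzyme for full effect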
ABHD5-PLIN5 inh – ABHD5-PLIN5 interaction inhibitors, primary screen, cell lysate, split luciferase complementation, luminescence | actives 0.78% (n = 360,000) | Split G. princeps luciferase complementation, 4 h | AID 602281, 2012 | inhibition, % at 4 µM | Perilipin-5 (Homo sapiens) + 1-acylglycerol-3-phosphate O-acyltransferase ABHD5 (Homo …;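 active = inhibition above the mean inhibition across every tested compound plus 3 SD, cut at about 22% in these data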;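 note: 0% = DMSO only wells and the 100% control is not disclosed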
A3A deaminase – APOBEC3A ssDNA deaminase inhibitors, primary screen, selectivity assay for APOBEC3G inhibitor project, biochemical, FAM/TAMRA oligo cleavage fluorescence; DNA dC->dU-editing enzyme APOBEC-3A (Homo sapiens), P31941; recombinant A3A, FAM/TAMRA ssDNA deamination fluorescence; inhibition, % at 20 µM; actives 0.41% (n = 330,000); AID 493011, 2011;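 active = at least 40% inhibition at 20 µM here, with at most 30% in a related deaminase screen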;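 note: plate controls were A3A with DMSO for no effect and wells lacking A3A enzyme for full effect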
Target sequence (P31941 whole entry, looked up): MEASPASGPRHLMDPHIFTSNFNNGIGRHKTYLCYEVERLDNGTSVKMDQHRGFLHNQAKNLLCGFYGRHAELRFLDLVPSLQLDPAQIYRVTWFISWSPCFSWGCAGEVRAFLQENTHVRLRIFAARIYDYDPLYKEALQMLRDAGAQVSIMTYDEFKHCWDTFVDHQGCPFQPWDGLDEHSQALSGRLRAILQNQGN
APOBEC3G confirm – APOBEC3G deaminase inhibitor retest, confirmation, biochemical, fluorescence, single-stranded DNA substrate, single concentration | inhibition, % at 20 µM | recombinant A3G ssDNA deaminase, UDG/FAM-TAMRA fluorescence | shares compounds with A3G deaminase | actives 72% (n = 890);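 active = inhibition reaching a set limit in any replicate at 20 µM, the limit being 80% of the first screen's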
UDG ctr A3G – E. coli UDG inhibitors, confirmation, counter-screen for APOBEC3G inhibitor project, biochemical, single concentration, fluorescence, FAM/TAMRA oligo | UDG counterscreen | inhibition, % at 20 µM | shares compounds with A3G deaminase | 710 tested, under 10 active;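 active = compounds giving 40% or more inhibition at 20 µM in any one of the three replicates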;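 note: plate controls were DMSO wells with UDG and oligo for no effect and DMSO wells lacking both for full effect; inhibitors lower the FAM signal released by uracil excision and alkaline cleavage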
Target sequence (P12295 whole entry, looked up): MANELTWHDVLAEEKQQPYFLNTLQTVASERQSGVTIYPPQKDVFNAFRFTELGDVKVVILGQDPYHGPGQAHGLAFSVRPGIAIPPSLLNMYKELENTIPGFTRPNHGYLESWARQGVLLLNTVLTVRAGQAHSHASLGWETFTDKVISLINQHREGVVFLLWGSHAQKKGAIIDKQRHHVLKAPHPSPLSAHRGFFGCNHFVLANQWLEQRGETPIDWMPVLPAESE
Numbers without * were called inactive; · = not tested or not shown; + = active, no number. Rows were chosen to be rich in hits. Some 1.2% of all compounds tested hit in one or more screens of this group.

SMILES	FN deposition inh	A3G deaminase	ABHD5-PLIN5 inh	A3A deaminase	APOBEC3G confirm	UDG ctr A3G
O=C1c2ccccc2C(=O)N1CCSc1n[nH]c(=S)s1	·	54*	-6	1	+	-4
Cn1c(C(=O)N[C@@H](Cc2ccccc2)C(=O)O)cc2cc(F)ccc21	1	43*	6	-1	-2	2
O=C(O)c1cccc(N2C(=O)C3CC=CCC3C2=O)c1 (configuration not stated)	0	5	1	-1	·	·
CCn1c(-c2ccc(Cl)cc2)n[nH]c1=S	6	54*	-9	-2	80*	1
COc1cc(CNCCN2CCOCC2)ccc1OCc1cccc(Cl)c1	·	-5	10	-16	·	·
Cc1ccccc1C(=O)NCC(=O)NNC(=S)NC(=O)c1ccccc1	-5	43*	-1	-1	16	-23
Cc1ccc(S(=O)(=O)N[C@@H]2CC[C@@H](CCn3cc(C4CCCC4)nn3)O[C@H]2CO)cc1	-6	·	·	·	·	·
CCC(CC)c1nnc(NC(=O)COc2ccc3c(c2)OCO3)s1	-2	45*	3	3	47*	0
Oc1ccc(C(=S)N2CCN(c3cccc(Cl)c3)CC2)cc1	-3	40*	2	4	41*	-2
O=C(NCCCO)Nc1ccc2nc(-c3ccco3)c(-c3ccco3)nc2c1	·	91	·	98	·	·
CO[C@H]1CN(C)C(=O)c2ccc(NC(=O)Cc3ccccc3)cc2OC[C@H](C)N(C)C[C@@H]1C	9	·	·	·	·	·
C[C@H]1CN([C@@H](C)CO)S(=O)(=O)c2ccc(-c3ccccc3)cc2O[C@H]1CN(C)C(=O)C1CC1	4	·	·	·	·	·
CCCC(C)c1nnc(NC(=O)CCS(=O)(=O)c2ccccc2)s1 (configuration not stated)	10	66*	-8	13	56*	-4
Cc1cc(-c2n[nH]c(=S)n2/N=C/c2cccs2)n[nH]1	1	60*	-13	-2	92*	-5
COc1cc([N+](=O)[O-])c2ncsc2c1	-13	-3	1	-4	·	·
O=C(CSC(=O)c1ccccc1)Nc1ccccc1F	-8	41*	-23	1	37*	-3
CCCCCC(O)CCc1n[nH]c(=S)n1-c1ccccc1 (configuration not stated)	·	41*	0	0	58*	-3
Oc1ccccc1C(=S)N1CCN(c2cccc(Cl)c2)CC1	-6	33	-12	1	·	·
Cc1cc(NC(=O)CCCC(=O)NCc2ccccc2)no1	-7	44*	12	0	0	·
O=C(/N=C1\NC(=O)C(F)(C(F)(F)F)S1)NC1CCCCC1 (configuration not stated)	·	50*	2	0	48*	3
O=c1[nH]c(-c2ccncc2)nc2ccccc12	7	58*	-8	9	56*	-2
CCN(CC)S(=O)(=O)c1ccc2c(c1)nc(SCC(=O)N1CCOCC1)n2-c1ccccc1OC	-3	44*	4	7	0	·
CCCN(C)C[C@H]1Oc2cc(C#CCOC)ccc2S(=O)(=O)N([C@@H](C)CO)C[C@H]1C	9	·	·	·	·	·
CCC1(C(=O)OC)NC(c2ccco2)C2C(=O)N(c3ccc(F)cc3)C(=O)C21 (configuration not stated)	·	0	10	3	·	·
Cc1ccc(N/N=C2\CCS(=O)(=O)c3sccc32)cc1	8	45*	0	-6	-6	-4
C/C=C/c1ccc(C2[C@H]3CNC[C@@H]2N3S(=O)(=O)Cc2ccccc2)cc1 (some centres not stated)	-6	·	·	·	·	·
CC(=O)Oc1ccccc1/C=C/c1nc2ccccc2c(=O)o1	0	-2	3	1	·	·
Cc1ccc(NNC(=O)c2ccno2)c(C)c1	2	46*	-2	-5	-1	-5
CC(C)NC(=O)Nc1ccc2c(c1)C(=O)N([C@H](C)CO)C[C@H](C)[C@H](CN(C)S(=O)(=O)c1ccccc1)OCCCC[C@H](C)O2	-19	·	·	·	·	·
S=c1nc(C2COc3ccccc3O2)[nH][nH]1 (configuration not stated)	-6	52*	-5	1	71*	-3
